CYP2C19 inhib = human CYP2C19 inhibition | 21% of 96,000 active | P33261 | AID 778 | inhibition, % at 5 µM | CYP2C19 Supersomes, luciferin-H EGE luminescence, 30 min;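 active = CYP2C19 inhibition above a set limit at 5 µM in the primary screen, cut at about 50% in these data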
CYP2C9 activ = activators of human CYP2C9 | P11712 | recombinant CYP2C9, luciferin-H conversion, luminescence; stronger effect = higher value; factor 1 = untreated enzyme, 0 = blocked | activation factor at 5 µM | 1.4% of 96,000 active;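 active = activation factor of 2 or more for CYP2C9 at a 5 µM dose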
Target sequence (P11712 whole entry, looked up): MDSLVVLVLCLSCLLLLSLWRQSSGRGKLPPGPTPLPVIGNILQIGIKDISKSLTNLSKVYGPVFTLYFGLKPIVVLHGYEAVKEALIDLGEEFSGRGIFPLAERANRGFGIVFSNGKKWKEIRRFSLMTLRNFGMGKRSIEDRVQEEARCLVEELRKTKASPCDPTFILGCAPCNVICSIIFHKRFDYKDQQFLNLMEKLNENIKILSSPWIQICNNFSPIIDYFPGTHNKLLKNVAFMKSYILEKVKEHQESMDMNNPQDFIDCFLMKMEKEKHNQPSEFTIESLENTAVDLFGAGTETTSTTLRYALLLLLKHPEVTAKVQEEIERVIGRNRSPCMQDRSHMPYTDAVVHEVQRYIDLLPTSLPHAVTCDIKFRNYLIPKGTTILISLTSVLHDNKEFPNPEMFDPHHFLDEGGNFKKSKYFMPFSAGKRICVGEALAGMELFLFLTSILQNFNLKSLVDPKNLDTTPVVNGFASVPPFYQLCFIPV
CYP2C19 activ = activators of human cytochrome P450 2C19 | recombinant CYP2C19, luciferin-H EGE luminescence; stronger effect = higher value; 0 = fully inhibited enzyme, 1 = untreated enzyme | activation factor at 5 µM | 96,000 tested, under 10 active | AID 1025;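 active = activation factor of at least 2 at 5 µM in the primary screen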
Rev-RRE block = inhibitors of HIV-1 Rev-RRE RNA interaction; P05866; Rev peptide-RRE RNA binding, FRET; inhibition, % at 8 µM; 0.79% of 97,000 active; AID 704;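 active = inhibition above the screen-wide mean plus 3 SD, cut at about 35% in these data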
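Test system – labelled RRE RNA duplex and labelled Rev peptide · Reagent – labelled Rev peptide · Doses – one concentration, 8 µM nominal · Incubation – 5 + 15 min at 25 °C · Signal – FRET fluorescence readout · Read-out basis – % inhibition of FRET ratio versus controls · Control set – DMSO wells as 0% and neomycin B wells as 100% inhibition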
CYP2C9 inhib = inhibitors of human CYP2C9 | CYP2C9 Supersomes, luciferin-H conversion, luminescence | inhibition, % at 5 µM | 20% of 96,000 active | AID 777;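 active = blocking of liver enzyme CYP2C9 beyond about 50% at 5 µM, limit read from the data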
Cav32 inh = inhibitors of human Cav3.2 T-type calcium channel | 4% of 100,000 active | Cav3.2-expressing cells, Fluo-4 calcium fluorescence FDSS; stronger effect = lower value | B-score at 10 µM | AID 449739;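 active = single-dose well whose peak fluorescence ratio is a statistical outlier from its plate by either plate-standardised score or position-corrected B-score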
A number is an active result; – = inactive; · = no result shown. In the library only some 27% were active in any assay of this set; here they are far more common.

SMILES	CYP2C19 inhib	CYP2C9 activ	CYP2C19 activ	Rev-RRE block	CYP2C9 inhib	Cav32 inh
COC(=O)c1c(NC(=O)CSc2nnc(-c3ccco3)n2C)sc(C)c1C	·	·	·	–	·	–
CCCCNC(=O)OCC(CC)NC(=O)OCC(C)C (stereo not given)	–	–	–	–	–	–
CCOc1ccc(C)cc1S(=O)(=O)NC1CCCCC1	–	–	–	–	–	–
CCOc1ccc(C(=O)NCc2ccco2)cc1	66	–	–	·	–	–
Cc1oc(-c2ccccc2F)nc1CS(=O)(=O)CC(=O)NCCN(C)C1CCCCC1	–	–	–	–	–	·
COC(=O)c1cc(NC(=O)CSc2nncn2C)cc(C(=O)OC)c1	–	–	–	–	–	–
COc1ccc(CNC(=S)Nc2cccc(C)c2C)cc1	–	–	–	–	–	–
COc1cc(NC(=O)N[C@H](C(=O)O)C(C)C)cc(OC)c1	–	–	–	–	–	–
N=C1/C(=C\c2ccc(OCc3ccccc3)cc2)C(=O)N=C2SC(N3CCCC3)=NN12	·	·	·	·	·	–
CCc1ccccc1S(=O)(=O)Cc1ccc(C(=O)N2CCN(c3ccccc3OC)CC2)o1	91	–	–	–	96	–
C[N+]1=C2CCCCCN2C(O)(c2ccccc2)C1 (stereo not given)	–	–	–	·	–	–
COC(=O)[C@H](CC(C)C)NC(=O)NC1CCCCC1C (stereo not given in full)	–	–	–	–	–	–
Cc1cc2c(C)c(C)c(=O)[nH]c2cc1N	–	–	–	–	–	–
COc1ccccc1CNC(=O)C1CCCN(S(=O)(=O)c2c(C)[nH]c(=O)[nH]c2=O)C1 (stereo not given)	–	–	–	–	–	–
Fc1ccccc1OCCCN1CCOCC1	–	–	–	–	–	–
Cc1cc(C)n(C(C[N+](=O)[O-])c2ccc(Cl)cc2)n1 (stereo not given)	76	–	–	–	58	–
CCCCCC1CC(CC#CCN2CCOCC2)C(=O)O1 (stereo not given)	·	·	·	·	·	–
CC(C)(C)NC(=O)CSc1nc(O)cc(=O)n1-c1ccccc1	–	–	–	–	–	–
COC(=O)C1=C(N)Oc2cc(C)[nH]c(=O)c2C1c1cccnc1 (stereo not given)	–	–	–	–	–	–
CC(C)(C)n1nnnc1CN1CCN(C(c2ccccc2)c2ccccc2)CC1	·	·	·	–	·	-5.4
COc1ccc(CCN2CC34C=CC(O3)C(C(=O)NCc3ccccc3)C4C2=O)cc1OC (stereo not given)	–	–	–	–	–	–
O=S(=O)(c1ccc(Cl)cc1)N1CCC(N2CCCCCC2)CC1	–	–	–	–	–	–
Cc1ccc2nc3c(c(N)c2c1)CCN3c1ccccc1	69	–	–	–	–	–
Cc1sc(NC(=O)C2CC=CCC2C(=O)O)c(C(=O)OC(C)C)c1C (stereo not given)	–	–	–	–	54	–
Cc1cc(=O)[nH]c(-n2[nH]c3c(c2=O)CCCC3)n1	–	–	–	–	–	–
SMILES	CYP2C19 inhib	CYP2C9 activ	CYP2C19 activ	Rev-RRE block	CYP2C9 inhib	Cav32 inh
O=C(NNC(=S)Nc1ccc(F)cc1)c1ccccc1OC(F)F	–	–	–	–	58.4	–
O=S(=O)(c1ccc(Oc2ncnc3scc(-c4ccccc4)c23)cc1)N1CCOCC1	72	–	–	–	73	–
CC(C)Cn1c(N)c(C(=O)COC(=O)CC23CC4CC(CC(C4)C2)C3)c(=O)n(C)c1=O	63	–	–	–	85	–
Cc1ccc(-c2nn3c(-c4ccco4)nnc3c3ccccc23)cc1S(=O)(=O)N1CCOCC1	–	–	–	·	–	·
COc1ccc(N2CCN(c3ncnc4c3nnn4Cc3ccccc3Cl)CC2)cc1	·	·	·	–	·	–
CCCCOc1ccccc1C1NC(=O)NC(C)=C1C(=O)OCc1ccco1 (stereo not given)	61	–	–	–	73	–
Cc1ccc(S(=O)(=O)N2CCSC2c2ccco2)cc1 (stereo not given)	96	–	–	–	–	–
COc1cccc(-c2cc(C(=O)N3CCCCCC3)no2)c1	–	–	–	–	–	–
O=C(NCc1ccco1)c1cnn2c1NC(c1ccccc1)CC2C(F)(F)F (stereo not given)	–	–	–	–	82.6	–
CCCCOc1ccc(C(=O)Nc2ccncc2)cc1	99	–	–	–	99	–
COc1ccc(OC)c(NC(=O)CSc2nnc(C3CCCCC3)n2-c2ccccc2)c1	·	·	·	–	·	-7.4
